# This is a sample that favours compounds with a hit; in the whole collection about 2.9% have one here.
# SIRT5 block: blocks human SIRT5 desuccinylation of peptide | Q9NXA8 | Purified SirT5, succinyl-peptide AMC, trypsin-coupled fluorescence | inhibition, % at 15 µM | hit rate 1.1% among 330,000 | AID 652115; in the data active = inhibition above about 15%; inconclusive = no clear call, values can overlap the other calls
# ERAP1 inh: inhibitors of human ERAP1 aminopeptidase | Q9NZ08 | recombinant ERAP1, Leu-AMC fluorescence, 60 min | inhibition, % at 10.7 µM | hit rate 0.15% among 340,000 | AID 652197;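 active = mean replicate inhibition of at least 30%, or all replicates individually reaching that 30% level; inactive = mean below 30% and not every replicate reaching it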
# Target sequence (Q9NZ08 whole entry, looked up): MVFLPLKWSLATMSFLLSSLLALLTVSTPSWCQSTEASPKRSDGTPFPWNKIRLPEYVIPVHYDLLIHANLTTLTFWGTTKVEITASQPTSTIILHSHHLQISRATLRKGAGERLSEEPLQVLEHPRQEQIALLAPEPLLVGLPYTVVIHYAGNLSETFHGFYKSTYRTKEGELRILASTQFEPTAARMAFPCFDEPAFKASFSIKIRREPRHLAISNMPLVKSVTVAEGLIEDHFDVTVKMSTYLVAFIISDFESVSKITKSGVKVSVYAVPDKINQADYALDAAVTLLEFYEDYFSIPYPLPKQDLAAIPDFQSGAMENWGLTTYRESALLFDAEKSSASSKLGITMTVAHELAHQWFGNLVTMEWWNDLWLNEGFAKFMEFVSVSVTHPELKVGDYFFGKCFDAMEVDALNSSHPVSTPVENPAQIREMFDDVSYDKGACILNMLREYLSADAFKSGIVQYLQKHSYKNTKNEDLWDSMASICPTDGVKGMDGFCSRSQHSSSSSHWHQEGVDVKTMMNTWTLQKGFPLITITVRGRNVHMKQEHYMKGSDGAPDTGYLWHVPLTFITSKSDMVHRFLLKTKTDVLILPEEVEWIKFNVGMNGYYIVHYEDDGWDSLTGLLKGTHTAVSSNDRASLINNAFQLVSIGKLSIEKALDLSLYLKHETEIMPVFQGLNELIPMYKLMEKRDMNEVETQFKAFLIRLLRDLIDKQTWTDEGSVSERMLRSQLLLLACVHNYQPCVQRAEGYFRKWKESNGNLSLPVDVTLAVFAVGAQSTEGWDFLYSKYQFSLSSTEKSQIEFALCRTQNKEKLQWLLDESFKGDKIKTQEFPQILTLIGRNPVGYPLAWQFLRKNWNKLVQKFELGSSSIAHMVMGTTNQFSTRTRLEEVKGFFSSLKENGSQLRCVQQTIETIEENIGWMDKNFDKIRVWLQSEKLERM
# S100A4 MyoIIA: S100A4-myosin IIA interaction inhibition. P26447. S100A4/TAMRA-MyoIIA peptide fluorescence polarization. inhibition, % at 10.7 µM. hit rate 0.14% among 360,000. AID 652163;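 active = mean inhibition of at least 70% across replicates, with every replicate also reaching that level; inconclusive = mean inhibition reaches 70% but some replicates fall short; inactive = mean inhibition below 70%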
#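 Material: S100A4 monomer protein | Medium: HEPES pH 7.2 with CaCl2, KCl, NaCl, DTT, Triton | Reagent: Labelled myosin peptide probe, 5 nM | Doses: One dose per compound | Times: 5 min incubation before reading | Benchmarks: Neutral control DMSO, positive control TFP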
# CAL PDZ FP-1: inhibitors of human CAL PDZ peptide binding. AID 504414. hit rate 0.02% among 330,000. inhibition, % at 20 µM. purified CAL PDZ, TMR-peptide fluorescence polarization, 1 h. Q9HD26;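 active = highest replicate inhibition of at least 40%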
#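 Read-out basis: mP drop reported as inhibition | Assay system: Tagged CAL PDZ protein CerCALP, purified | Benchmarks: Unlabelled peptide for full inhibition, DMSO wells as neutral | Schedule: 1 h incubation at room temperature before polarization reading | Buffer or medium: Sodium phosphate/NaCl buffer pH 7.4 with TCEP, IgG, Thesit | Doses: Single point, 20 µM | Measured by: Fluorescence polarization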
# CAL PDZ FP-2: CAL PDZ (human) peptide binding inhibition; purified CAL PDZ, TMR-peptide fluorescence polarization, 1 h; inhibition, % at 24.9 µM; Q9HD26; AID 602252; hit rate 0.92% among 300,000;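 active = mean inhibition of at least 30% with at least half of replicates also reaching 30%; inconclusive = no clear call, values can overlap the other calls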
# DENV2 CPE rescue: DENV2-induced cell death inhibition. DENV2-infected cells, cytopathic effect rescue, plate reader. CPE inhibition, % at 9.99 µM. hit rate 1.7% among 350,000; in the data active = CPE inhibition above about 20%, passing the limit was not always enough; inconclusive = no clear call, values can overlap the other calls; tested in BHK-21 cells
# Hits are given with their value; 0 = inactive; ? = inconclusive; - = no result shown; ! = a repeat was not active.
SMILES,SIRT5 block,ERAP1 inh,S100A4 MyoIIA,CAL PDZ FP-1,CAL PDZ FP-2,DENV2 CPE rescue
CCC(=O)NC[C@@H]1[C@@H](c2ccc(-c3ccc(OC)cc3)cc2)[C@@H](CO)N1C(C)=O,0,0,0,-,-,42
COc1ccccc1CN(C)C[C@H]1OCc2cn(nn2)CCCC(=O)N([C@@H](C)CO)C[C@H]1C,0,0,0,-,-,0
CCCCn1c(N)c(N(CC)C(=O)c2ccco2)c(=O)[nH]c1=O,0,83.9,0,0,0,0
O=C(C1CCCCC1)N1CC2(C1)[C@H](c1ccccc1)[C@H](CO)N2C(=O)NC1CCCC1,-,0,0,-,-,0
C[C@H]1CN([C@@H](C)CO)S(=O)(=O)c2ccc(C3=CCCC3)cc2O[C@@H]1CN(C)C(=O)c1ccncc1,0,0,0,-,-,0
C[C@H](CO)N1C[C@H](C)[C@@H](CN(C)Cc2ccc(Cl)c(Cl)c2)Oc2ccc(NS(=O)(=O)c3ccc(Cl)cc3)cc2CC1=O,25,0,0,-,-,0
C=C(C)Cn1c(N2CCN(c3ccc(OC)cc3)CC2)nc2c1c(=O)n(C)c(=O)n2C,29.3,0,0,0,0,0
CCOC(=O)N1CCC(NCCNC(=O)c2ccc(F)c(F)c2)CC1,0,0,0,0,0,21
CN1c2ccc(Br)cc2[C@@H]2[C@@H](CCN2C(=O)Cc2cccnc2)[C@@H]1CO,0,0,0,-,-,0
O=C(C[C@@H]1CC[C@@H]2[C@H](COC[C@H](O)CN2Cc2ccc3c(c2)OCO3)O1)Nc1ccc(-c2ccccc2)cc1,15,0,0,-,-,0
COC(=O)c1cc2ccsc2n1Cc1ccccc1F,-,0,0,0,0,113
O=C(C[C@@H]1CC[C@H]2[C@@H](COC[C@@H](O)CN2C(=O)Nc2cc(Cl)cc(Cl)c2)O1)N1CCCCC1,0,0,0,-,-,0
C[C@H](CO)N1C[C@H](C)[C@H](CN(C)C(=O)Nc2ccccc2)Oc2c(NC(=O)Nc3ccc(F)cc3)cccc2C1=O,0,0,0,-,-,0
CCCCC1CCC(C(=O)OC(C)C(=O)Nc2ccc(NC(C)=O)cc2)CC1 (centres undefined),0,75.4,0,0,0,?
CNC[C@@H]1OCCCC[C@H](C)Oc2ccc(NC(=O)Cc3ccccc3)cc2C(=O)N([C@@H](C)CO)C[C@H]1C,0,0,0,-,-,44
CCCNC(=O)Nc1ccc2c(c1)C(=O)N(C)[C@@H]1CC[C@@H](CC(=O)OC)O[C@H]1CO2,0,0,0,-,-,0
COc1ccc(S(=O)(=O)N[C@@H]2CC[C@@H](CCn3cc(-c4cccc(F)c4)nn3)O[C@H]2CO)cc1,0,0,0,-,-,0
C[C@@H]1CN([C@@H](C)CO)C(=O)c2cccc(NC(=O)Nc3ccc(C(F)(F)F)cc3)c2O[C@H]1CN(C)C(=O)NC1CCCCC1,101,0,0,-,-,0
CC(C)SCc1cc(N2CCCC2)nc(-c2ccccc2)n1,0,0,0,0,0,26
C[C@H](CO)N1C[C@H](C)[C@@H](CN(C)C)Oc2ncc(-c3cccc(C(=O)N(C)C)c3)cc2C1=O,0,0,0,-,-,0
CCc1nc2ccccc2c(C(=O)OCC(=O)NCCCN2CCCC2=O)c1C,19,0,0,0,0,-
COc1cccc(S(=O)(=O)Nc2ccc3c(c2)C(=O)N(C)C[C@H](OC)[C@H](C)CN[C@@H](C)CO3)c1,0,0,0,-,-,20!
CNc1cncc(-c2cccc(C(C)=O)c2)n1,0,0,0,-,-,31
O=C(NCC(c1ccco1)N1CCc2ccccc21)c1c(F)cccc1F (centres undefined),0,0,0,0,0,63
Cc1cc(NC(=O)CN2C(=O)c3ccccc3S2(=O)=O)no1,0,32,0,0,0,0
SMILES,SIRT5 block,ERAP1 inh,S100A4 MyoIIA,CAL PDZ FP-1,CAL PDZ FP-2,DENV2 CPE rescue
CN(Cc1nccn1C)C(=O)c1cc(COc2cccc(C(F)(F)F)c2)on1,0,0,0,0,0,0
CCS(=O)(=O)N1CC2(CN[C@@H](CO)c3c2c2ccc(OC)cc2n3C)C1,-,-,-,-,-,0
C[C@@H]1CCCCO[C@H](CN(C)S(=O)(=O)c2cccs2)[C@@H](C)CN([C@H](C)CO)C(=O)c2cc(NC(=O)CCCCCC(=O)Nc3ccccc3N)ccc2O1,0,0,0,-,-,23.9
O=C(c1cccc(F)c1)N1CCN(S(=O)(=O)c2ccccc2)CC1,-,-,-,0,0,-
O=C(c1cccnc1)N1CCCCN2[C@H](CO)[C@@H](c3ccc(C#Cc4ccccn4)cc3)[C@@H]2C1,31,0,0,-,-,0
COc1ccc(S(=O)(=O)N(C)C[C@H]2OCCCC[C@H](C)Oc3ccc(NC(=O)Nc4c(C)noc4C)cc3C(=O)N([C@H](C)CO)C[C@@H]2C)cc1,0,0,0,-,-,67.0
CC1=CC(C)(C)Nc2ccc(OC(=O)C(Cc3ccccc3)N3C(=O)c4ccccc4C3=O)cc21 (centres undefined),-,-,-,0,68,-
CCCCCCCCCCCCCC(=O)O,-,0,0,0,0,0
O=C(O)c1ccc(NS(=O)(=O)c2ccc(Cl)c(C(=O)Nc3ccccc3)c2)cc1,0,0,0,0,0,0
COc1ccc(CCNC(=O)CC(=O)NCCc2ccc(OC)cc2)cc1,0,0,0,0,0,0
COc1ccc2[nH]c(=O)c(CN(C(=O)c3cccnc3)c3cc(C)ccc3C)cc2c1,0,-,0,0,0,0
Cc1ccc(S(=O)(=O)Nc2ccc3c(c2)C(=O)N([C@@H](C)CO)C[C@H](C)[C@@H](CN(C)C(=O)Nc2c(C)noc2C)O3)cc1,0,0,0,-,-,0
Cc1noc(C)c1NC(=O)N(C)C[C@H]1OCCCC[C@@H](C)Oc2ccc(NS(=O)(=O)c3ccccc3)cc2C(=O)N([C@H](C)CO)C[C@H]1C,0,0,0,-,-,70
Cc1cccc(N2CCN(C(=O)c3ccc4nc[nH]c4c3)CC2)c1C,31,0,0,0,0,0
Cc1cccc(NC(=O)CN2C(=O)N/C(=C/c3cc(C)n(-c4cccnc4)c3C)C2=O)c1,0,0,0,0,74,0
O=C(Cc1ccncc1)N1CC(=O)N2[C@H](CO)[C@H](c3ccc(Br)cc3)[C@@H]2C1,0,0,0,-,-,0
COc1ccccc1N=Nc1c(C)[nH]n(-c2ccccc2)c1=O,0,0,0,0,0,0
CCCNC(=O)N1[C@@H](CO)[C@@H]2c3ccccc3N(C(=O)Nc3cccc(F)c3)C[C@@H]21,0,0,0,-,-,0
CC(=O)N1CC2(C1)[C@H](c1ccc(-c3ccc(C#N)cc3)cc1)[C@@H](CO)N2CCC(F)(F)F,0,0,0,-,-,0

# Screens as filed in PubChem.
